Measured values as given in publication PMC5829012 (Biochemistry, 2018).
pIC50: −log10 of the molar value. Entries after “also recorded” stand apart in the source; their conditions may differ. Where two headings read alike, the source gives them in different places.

Legend:
[1] = biological target: T1, Aβ42-fibrinogen interaction (Homo sapiens, UniProt P05067); assay: AlphaLISA of the Aβ42-fibrinogen interaction; type: binding; conditions: triplicate
Outline: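 Test compound (0.1–100 μM) incubated 30 min at RT with 10 nM biotinylated Aβ42 and 1 nM fibrinogen in 25 mM Tris-HCl pH 7.4, 150 mM NaCl, 0.05% Tween-20, 0.1% BSA. Anti-fibrinogen antibody, 20 μg/ml streptavidin donor and protein A acceptor beads added for 90 min at RT. Triplicate runs; IC50 from sigmoidal dose-response fit with 95% CI.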

Aβ aggregation = conditions: cited from earlier work
[2] = biological target: T1, Aβ42-fibrinogen interaction; conditions: positive control; cited from earlier work
AD mouse models = conditions: cited from earlier work
[3] = test system: fibrin clot formation from fibrinogen with or without Aβ42 oligomers; assay: In vitro clotting; type: biochemical, human; conditions: compound 20 μM; fibrinogen 1.5 μM; thrombin; 450 nm
Outline: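 Purified human fibrinogen (1.5 μM) was preincubated with test compound (20 μM) or 0.4% DMSO vehicle, with or without Aβ42 oligomers (3 μM). Oligomers were made from HFIP-monomerized films: sonicated in DMSO, agitated overnight at 4°C, spun at 20,000 x g, and quantified by BCA. Clotting was started with thrombin (0.5 U/mL) and CaCl₂ (5 mM) in 20 mM HEPES pH 7.4, 137 mM NaCl at RT. A450 turbidity was followed over time, in triplicate.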

Aβ42 aggregation = Aβ42 aggregation (Homo sapiens, UniProt P05067); assay: Aβ42 aggregation kinetics by ThT fluorescence; type: biochemical; conditions: Aβ42 12.5 μM; compound 48 μM; 37°C, 26 hrs
Outline: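 HFIP-monomerized Aβ42 was dissolved in DMSO by sonication, diluted in 20 mM HEPES pH 7.4/140 mM NaCl, spun 10 min at 4°C and kept on ice for ≤30 min. Wells were DMSO-matched; buffer ± compound served as controls. ThT was 33 μM final; plates shaken at 25 rpm, 37°C. Fluorescence (ex 440/em 480 nm) was read hourly. Triplicate.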

Aβ42 = conditions: surface plasmon resonance; cited from earlier work
[4] = test system: Aβ42-induced activation of the FXII-mediated contact system; assay: Kallikrein activity assay; type: biochemical, human; conditions: DXS 0.1 μg/ml
Outline: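 Aβ42 oligomers (overnight 4°C in HEPES buffer, 1 μM final) ± test compound (40 μM) shaken 30 min at RT in 20 mM HEPES pH 7.4/140 mM NaCl. Human FXII and plasma prekallikrein added (10 nM each), then S-2302 (0.67 mM final). A405 read at RT; rate over 30 min as mU/min. DXS 0.1 µg/ml ± test compound as positive control; triplicate.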

[5] = read-out: AlphaLISA (IC50), known Aβ aggregation inhibitors (Table 1), 10 nM biotinylated Aβ42, 1 nM fibrinogen

T1 sequence (P05067 672-713 limits assumed): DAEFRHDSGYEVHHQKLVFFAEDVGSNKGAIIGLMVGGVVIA
Chain of Aβ42 aggregation (P05067 672-713 limits assumed): as above

O=C1NC(=O)c2cc(Nc3ccccc3)c(Nc3ccccc3)cc21 [4,5-Dianilino Pthalimide (DAPH), 4,5-Dianilino Pthalimide]
pIC50 [1, 5]: 4.36

Oc1cccc(Nc2ccc(Nc3cccc(O)c3)nn2)c1 [RS-0406]
pIC50 [1, 5]: < 4.00
inhibition of Aβ aggregation and its toxicity (Aβ aggregation): strongly inhibit

CN(C)CCN(Cc1ccccc1)C(=O)c1cc(-c2ccc(F)cc2)n2nc(C(C)(C)C)cc2n1 [RU-505]
inhibition of the Aβ42-fibrinogen interaction [2]: known inhibitor of the Aβ42-fibrinogen interaction
cognitive impairment (AD mouse models): lessened the severity
cortical inflammation (AD mouse models): reduced
vascular Aβ deposition (AD mouse models): reduced

CN(C)c1cccc(Oc2cnc(Nc3cccc(O)c3)nc2)c1 [SEN1269]
pIC50 ([1]; RHS analogs of SEN1269 (Table 2), AlphaLISA): 4.75
pIC50 [1, 5]: 4.75
turbidity of the normal fibrin clot formed in the absence of Aβ42 [3]: further decreased the turbidity
Aβ42 aggregation (ThT fluorescence) (Aβ42 aggregation): effectively inhibited Aβ42 aggregation
binding to Aβ42 (Aβ42): binds to Aβ42; also recorded: shown to bind Aβ42
inhibition of Aβ aggregation / β-pleated sheet assembly and toxicity (Aβ aggregation): potent Aβ aggregation inhibitor; also recorded: block

Dextran sulfate
kallikrein activity (positive control) [4]: high kallikrein activity

Tanshinone
pIC50 [1, 5]: < 4.00
inhibition of Aβ aggregation and its toxicity (Aβ aggregation): strongly inhibit
